According to PubChem BioAssay AID493047 (Johns Hopkins Ion Channel Center, 2011):
Calls of active or inactive are those of the source.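 The calls were made as follows: active = a rise or drop in KCNQ3 potassium channel activity at some tested dose, with a dose-response curve obtained; inactive = no effect at any dose, or no curve.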

These molecules were tested against Potassium voltage-gated channel subfamily KQT member 3 (Rattus norvegicus) (UniProt O88944) (assay: rat KCNQ3 activity selectivity test – cell-based, thallium flux, CHO-K1 transient KCNQ3, selectivity assay for KCNQ2 activator project, dose response (AID 493047)). Details: CHO-K1 transient KCNQ3, FluxOR thallium flux fluorescence; series mostly up to 30 µM; potentiation: at the top concentration.
Sequence of Potassium voltage-gated channel subfamily KQT member 3 (Rattus norvegicus) (O88944 whole entry, looked up): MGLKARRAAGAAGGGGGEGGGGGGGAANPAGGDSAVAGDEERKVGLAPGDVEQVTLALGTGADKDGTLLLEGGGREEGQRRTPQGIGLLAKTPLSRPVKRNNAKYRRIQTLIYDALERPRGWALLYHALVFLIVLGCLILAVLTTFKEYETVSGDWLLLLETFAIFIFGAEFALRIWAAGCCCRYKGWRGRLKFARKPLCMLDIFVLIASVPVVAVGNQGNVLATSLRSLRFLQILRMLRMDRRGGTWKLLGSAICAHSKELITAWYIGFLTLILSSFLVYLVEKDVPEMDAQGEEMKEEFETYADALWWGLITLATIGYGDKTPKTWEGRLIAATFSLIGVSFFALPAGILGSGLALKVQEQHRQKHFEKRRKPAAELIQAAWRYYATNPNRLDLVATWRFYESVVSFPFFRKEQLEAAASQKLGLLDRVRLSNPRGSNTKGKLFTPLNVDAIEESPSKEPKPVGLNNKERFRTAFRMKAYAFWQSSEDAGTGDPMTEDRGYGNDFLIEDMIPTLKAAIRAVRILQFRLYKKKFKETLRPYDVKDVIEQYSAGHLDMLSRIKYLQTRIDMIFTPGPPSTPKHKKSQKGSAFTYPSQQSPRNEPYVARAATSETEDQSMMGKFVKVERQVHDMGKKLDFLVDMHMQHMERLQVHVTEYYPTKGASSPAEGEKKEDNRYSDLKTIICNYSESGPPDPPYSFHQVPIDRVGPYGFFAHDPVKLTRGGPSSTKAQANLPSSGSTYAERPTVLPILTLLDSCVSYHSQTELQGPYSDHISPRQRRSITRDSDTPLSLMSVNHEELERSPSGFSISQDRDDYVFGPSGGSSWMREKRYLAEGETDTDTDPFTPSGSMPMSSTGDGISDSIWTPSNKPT
Outline: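 test system = transiently transfected CHO-K1 cells | signal = FluxOR thallium-flux fluorescence | controls = vehicle | reagent = potassium/thallium sulfate stimulus buffer | incubation = FluxOR dye loading 90 min, compound exposure 20 min, both RT, dark | evaluation = fluorescence range over baseline ratio, percent change versus vehicle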

SMILES | potentiation
CCCCC(=O)Nc1c(C)cc(C)cc1Cl | -1.46 (inactive)
Cc1ccc(C)c(NC(=O)C2CC3CCC2C3)c1 (stereo not given) | -10 (inactive)
Cc1cccc(C)c1NC(=O)C1CC2CCC1C2 (stereo not given) | -13.8 (inactive)
Cc1cc(C)c(NC(=O)CC(C)(C)C)c(Cl)c1 | -1.12 (inactive)
Cc1cc(C)c(NC(=O)C2CC3CCC2C3)c(C)c1 (stereo not given) | -9.88 (inactive)
